A short description of assay [1]: Inhibition of nuclear factor of activated T-cells (NFAT) mediated transcription of beta-galactosidase in J.NFATZ.1 cells. It is filed as functional, cell-based, T-cell.
For assay [2], the system named is Jurkat. As to the kind of experiment: Concentration required to inhibit nuclear factor of activated T-cells mediated transcription of beta-galactosidases expression in J.NFATZ.1 cells; Not active. Format: functional, cell-based. The essentials: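 J.NFATZ.1 cells, 1.25×10^5 per well, were stimulated with PMA (2 ng/mL final) and ionomycin (25 μM final) in the presence of compound (0.1% DMSO final). Incubation 5 h at 37 °C. Cells were lysed and incubated 1 h at 37 °C with 4-methylumbelliferyl β-D-galactoside (10 μg/mL final, pH 7.8). Fluorescence read at […]. IC50 obtained by four-parameter logistic fit.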

Assay [3] concerns Jurkat. Briefly: Binding affinity was measured on jurkat cell membrane using [3H3C] as radioligand. It is filed as functional, cell membranes, Homo sapiens.
The test system of assay [4] is Jurkat. As to the kind of experiment: Binding affinity was measured on jurkat cell membrane using [3H3C] as radioligand. Format: functional, cell membranes, Homo sapiens.
Assay [5] deals with Jurkat. As to the kind of experiment: Inhibition of beta-galactosidase as expression in J.NFATZ.1 cells at 10 uM mediated by nuclear factor of activated T-cells transcription. Format: functional.

With `COc1cccc(Cn2cc3c(=O)n(C)c(=O)n(CC(C)C)c3c2)c1`, the IC50 in assay [1] (T-cell) worked out at 275 nM.

As to `CNC(=O)CCCn1c(=O)c2cn(Cc3cccc4ccccc34)cc2n(CC(C)C)c1=O`, in the assay on Jurkat [2], the IC50 entry is “Not Active”.

Regarding `CC(C)Cn1c(=O)n(C)c(=O)c2cn(C3Cc4ccccc4C3)cc21`, affinity in the assay on Jurkat [3] was put at a Ki of 4.8 nM. The same compound displayed an IC50 in assay [1] (T-cell) of 312 nM.

The compound `CC(C)Cn1c(=O)n(C)c(=O)c2cn(Cc3ccc(O)cc3)cc21` yielded a concentration for half-maximal inhibition (IC50) in assay [1] (T-cell) of 640 nM.

As for `CC(O)Cn1c(=O)n(C)c(=O)c2cn(Cc3cccc4ccccc34)cc21` (centres undefined), the inhibition constant Ki in the assay with Jurkat [3] came out at 697 nM. In assay [1] (T-cell), this compound returned an IC50 of 3950 nM.

In the assay with Jurkat [3], `CC(C)n1c(=O)n(C)c(=O)c2cn(Cc3cccc4ccccc34)cc21` gave an inhibition constant Ki of 15.3 nM. For the same compound, the IC50 in assay [1] (T-cell) worked out at 21.5 nM.

In assay [1] (T-cell), `CSc1c2c(=O)n(C)c(=O)n(CC(C)C)c2cn1Cc1cccc2ccccc12` had an IC50 of 89 nM.

In assay [1] (t-cell), `CCC(C)n1c(=O)n(C)c(=O)c2cn(C3Cc4cccc5cccc3c45)cc21` (stereo in doubt; 5g) displayed an IC50 of 5.4 nM.

Take `CC(C)Cn1c(=O)n(C)c(=O)c2cn(Cc3ccc(O)c(I)c3)cc21`: in assay [1] (T-cell), inhibition was half-maximal at 89 nM (IC50).

Regarding `CC(C)CCn1c(=O)n(C)c(=O)c2cn(Cc3cccc4ccccc34)cc21`, the IC50 in assay [1] (T-cell) is 815 nM.

Turning to `CCn1c(=O)n(C)c(=O)c2cn(Cc3cccc4ccccc34)cc21`, the half-inhibitory concentration (IC50) in assay [1] (T-cell) was 440 nM.

For `CC(C)Cn1c(=O)n(C)c(=O)c2cc(CCc3ccccc3)ccc21`, half-maximal inhibition in assay [1] (T-cell) (IC50) required 4030 nM.

`COc1ccc(Cn2cc3c(=O)n(C)c(=O)n(CC(C)C)c3c2)cc1`: in assay [1] (T-cell), 240 nM corresponded to half-maximal inhibition (IC50).

In turn, `CCC(C)n1c(=O)n(C)c(=O)c2cn(C3Cc4cccc5cccc3c45)cc21` (stereo in doubt; 5g4) yielded an IC50 in assay [1] (t-cell) of 48 nM.

Turning to `CC(C)Cn1c(=O)n(C)c(=O)c2cn(Cc3cccc4ccccc34)cc21`, the inhibition constant (Ki) in the assay on Jurkat [4] was found to be 23 nM. In addition, the midpoint of inhibition in assay [1] (T-cell), the IC50, lay at 26 nM.

In assay [1] (T-cell), `Cn1c(=O)c2cn(Cc3cccc4ccccc34)cc2n(CC2CCCCC2)c1=O` yielded a half-inhibitory concentration (IC50) of 1210 nM.

Take `CC(C)Cn1c(=O)n(C)c(=O)c2cn(Cc3ccccc3F)cc21`: in assay [1] (T-cell), half-maximal inhibition (IC50) required 630 nM.

The compound `CC(C)Cn1c(=O)n(C)c(=O)c2cn(Cc3ccc4ccccc4c3)cc21` returned an inhibitory constant (Ki) in the assay with Jurkat [4] of 29.4 nM. In addition, it took 75 nM to reach half-maximal inhibition in assay [1] (T-cell) (IC50).

In turn, `CC(C)Cn1c(=O)n(C)c(=O)c2cc(NCc3ccc(C(=O)O)cc3)ccc21` returned an Inhibition in the assay on Jurkat [5] of 30%.

In turn, `CC(C)Cn1c(=O)n(C)c(=O)c2cc(NCc3ccc(C(C)(C)C)cc3)ccc21` had an Inhibition in the assay on Jurkat [5] of 34%.

In turn, `CC(C)Cn1c(=O)[nH]c(=O)c2cn(C3Cc4cccc5cccc3c45)cc21` (centres undefined) returned an inhibition constant Ki with Jurkat [3] of 454 nM. Further, inhibition in assay [1] (T-cell) was half-maximal at 660 nM (IC50).

`CC(C)Cn1c(=O)n(C)c(=O)c2cn(C3CCc4ccccc43)cc21` (centres undefined): the IC50 in assay [1] (T-cell) came to 186 nM.

The compound `CSc1ccc(Cn2cc3c(=O)n(C)c(=O)n(CC(C)C)c3c2)cc1` registered an IC50 in assay [1] (T-cell) of 260 nM.

`Cc1ccc(Cn2cc3c(=O)n(C)c(=O)n(CC(C)C)c3c2)cc1`: the IC50 in assay [1] (T-cell) came out at 320 nM.

`CC(C)Cn1c(=O)n(C)c(=O)c2c(SCCCO)n(Cc3cccc4ccccc34)cc21`: the Ki with Jurkat [3] was determined as 1.1 nM. The compound further yielded a 50% inhibitory concentration (IC50) in assay [1] (T-cell) of 6 nM.

In the case of `CC(C)Cn1c(=O)n(C)c(=O)c2cn(Cc3ccc(C(F)(F)F)cc3)cc21`, the IC50 in assay [1] (T-cell) was 1300 nM.

The compound `CCC(C)n1c(=O)n(C)c(=O)c2cn(C3Cc4cccc5cccc3c45)cc21` (stereo in doubt; 5g3) registered an IC50 in assay [1] (t-cell) of 17 nM.

In the case of `COc1cccc(Cn2cc3c(=O)n(C)c(=O)n(CC(C)C)c3c2)c1OC`, inhibition in assay [1] (T-cell) was half-maximal at 224 nM (IC50).

On to `COc1ccc(Cn2cc3c(=O)n(C)c(=O)n(CC(C)C)c3c2)cc1I`, for which, in assay [1] (T-cell), the IC50 came to 166 nM.

In turn, `COC(=O)c1ccc(CNc2ccc3c(c2)c(=O)n(C)c(=O)n3CC(C)C)cc1` gave an Inhibition in the assay with Jurkat [5] of 35%.

As to `COc1ccc(Cn2cc3c(c2CN2CCOCC2)c(=O)n(C)c(=O)n3CC(C)C)cc1`, the Ki in the assay on Jurkat [3] came to 315 nM. In assay [1] (T-cell), this compound yielded an IC50 of 800 nM.

In assay [1] (T-cell), `CC(C)Cn1c(=O)n(C)c(=O)c2ccc(OCc3ccccc3)cc21` displayed a half-maximal inhibitory concentration (IC50) of 2050 nM.

The compound `CCn1c(=O)c2cn(Cc3cccc4ccccc34)cc2n(CC(C)C)c1=O` came in with a concentration for half-maximal inhibition (IC50) in assay [1] (T-cell) of 90 nM.

Consider `COc1ccc(Cn2cc3c(=O)n(C)c(=O)n(CC(C)C)c3c2)c(OC)c1`, for which the affinity in the assay on Jurkat [3] corresponds to a Ki of 88 nM. In assay [1] (T-cell), the half-maximal inhibitory concentration (IC50) turned out to be 310 nM.

As to `CC(C)Cn1c(=O)[nH]c(=O)c2cn(Cc3cccc4ccccc34)cc21`, the 50% inhibitory concentration (IC50) in assay [1] (T-cell) is 3000 nM.

Take `COc1ccc(Cn2cc3c(c2SC)c(=O)n(C)c(=O)n3CC(C)C)cc1`: in the assay with Jurkat [3], the Ki is 305 nM. Besides, the midpoint of inhibition in assay [1] (T-cell), the IC50, lay at 360 nM.

In turn, `COc1ccccc1Cn1cc2c(=O)n(C)c(=O)n(CC(C)C)c2c1` came in with an inhibition constant (Ki) in the assay on Jurkat [4] of 170 nM. Further, in assay [1] (T-cell), the midpoint of inhibition, the IC50, lay at 275 nM.

`CC(C)Cn1c(=O)n(C)c(=O)c2ccc(NCc3ccccc3)cc21` had an Inhibition in the assay with Jurkat [5] of 40%.

The compound `CC(C)Cn1c(=O)n(C)c(=O)c2cn([C@@H](C)c3ccccc3)cc21` displayed a Ki in the assay with Jurkat [3] of 301 nM. Further, 1300 nM corresponded to half-maximal inhibition in assay [1] (T-cell) (IC50).

Regarding `CCCCOc1ccc(Cn2cc3c(=O)n(C)c(=O)n(CC(C)C)c3c2)cc1`, the 50% inhibitory concentration (IC50) in assay [1] (T-cell) was 190 nM.

As to `CC(C)Cn1c(=O)n(C)c(=O)c2cn([C@H](C)c3ccccc3)cc21`, the Ki in the assay on Jurkat [3] stood at 562 nM. Besides, half-maximal inhibition in assay [1] (T-cell) (IC50) required 1200 nM.

With `CC(C)Cn1c(=O)n(C)c(=O)c2cn(Cc3ccccc3Cl)cc21`, the affinity with Jurkat [4], expressed as Ki, was 122 nM. Moreover, the half-maximal inhibitory concentration (IC50) in assay [1] (T-cell) was 260 nM.

For `Cc1c2c(cn1Cc1cccc3ccccc13)c(=O)n(C)c(=O)n2CC(C)C`, in assay [1] (T-cell), the IC50 turned out to be 150 nM.

As for `CC(C)Cn1c(=O)n(C)c(=O)c2cn(C(c3ccccc3)c3ccccc3)cc21`, the concentration for half-maximal inhibition (IC50) in assay [1] (T-cell) is 1460 nM.

For the compound `CC(C)Cn1c(=O)n(C)c(=O)c2cc(NCc3ccccc3)ccc21`, the 50% inhibitory concentration (IC50) in assay [1] (T-cell) is 4470 nM.

Regarding `CC(C)Cn1c(=O)n(C)c(=O)c2cc(OCc3ccccc3)ccc21`, the IC50 in assay [1] (T-cell) turned out to be 2500 nM.

In assay [1] (T-cell), `CC(C)Cn1c(=O)n(C)c(=O)c2cn(Cc3ccccc3)cc21` gave an IC50 of 870 nM.

Regarding `CC(C)Cn1c(=O)n(C)c(=O)c2cc3c(cc21)O[C@H](c1ccccc1)O3`, the midpoint of inhibition in assay [1] (T-cell), the IC50, lay at 2250 nM.

Compound `CC(C)Cn1c(=O)n(C)c(=O)c2cn(Cc3cccc(Cl)c3Cl)cc21` yielded an IC50 in assay [1] (T-cell) of 1200 nM.

Regarding `CC(C)Cn1c(=O)n(C)c(=O)c2cc3c(cc21)O[C@](C)(c1ccccc1)O3`, in assay [1] (T-cell), half-maximal inhibition (IC50) was put at 4480 nM.

Consider `CC(C)Cn1c(=O)n(C)c(=O)c2cn(Cc3ccc(Cl)cc3)cc21`, for which it took 435 nM to reach half-maximal inhibition in assay [1] (T-cell) (IC50).

Regarding `Cn1c(=O)c2cn(Cc3cccc4ccccc34)cc2n(CC2CC2)c1=O`, in assay [1] (T-cell), half-maximal inhibition (IC50) was put at 140 nM.

In the case of `COc1ccc(Cn2cc3c(=O)n(C)c(=O)n(CC(C)C)c3c2)cc1OC`, it took 378 nM to reach half-maximal inhibition in assay [1] (T-cell) (IC50).

`CC(C)Cn1c(=O)n(C)c(=O)c2cc(NCc3ccccc3F)ccc21` yielded a concentration for half-maximal inhibition (IC50) in assay [1] (T-cell) of 1320 nM.

For `CC(C)Cn1c(=O)n(C)c(=O)c2cn(C3Cc4cccc5cccc3c45)cc21` (centres undefined), in assay [1] (T-cell), inhibition was half-maximal at 8 nM (IC50).

For orientation: IC50 means the concentration that gives 50% inhibition. For orientation: Ki means the dissociation constant of the complex between target and ligand, obtained from inhibition or displacement. What is called Inhibition is how much of the control response was suppressed. Low values mean a weak effect, high ones a strong effect.

(Values after ChEMBL document CHEMBL1128427, “Novel inhibitors of the nuclear factor of activated T cells (NFAT)-mediated transcription of beta-galactosidase: potential immunosuppressive and antiinflammatory agents” (J Med Chem, 1995).)
